From ChEMBL document CHEMBL1156462, “Seco-pregnane steroids target the subgenomic RNA of alphavirus-like RNA viruses” (Proc Natl Acad Sci U S A, 2007) come the findings set out here.

The subject of series [1] is Tobacco mosaic virus. Description: Inhibition of TMV U1 replication in tobacco BY2 protoplast at 50 nM by local lesion assay using Chenopodium quinoa leaves. The series is classed as functional, organism-based. The essentials:
(§1)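 TMV premixed with compound at a range of concentrations used to inoculate tobacco BY-2 protoplasts; virus multiplication then assayed by counting local lesions on the local lesion host Chenopodium quinoa.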

Series [2] concerns Tobacco mosaic virus. Description: Decrease in TMV U1 coat protein level in TMV infected tobacco BY2 protoplast at 50 nM by Western blot analysis. The series is classed as functional, organism-based. The essentials:
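BY-2 protoplasts (5 ml, 1.5 × 10⁶/ml) infected with TMV pretreated with compound; total protein extracted and coat protein detected by Western blot.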
For orientation: A western blot detects proteins with antibodies after separation by electrophoresis.

Series [3] concerns Tobacco mosaic virus. Description: Inhibition of TMV U1 multiplication in tobacco BY2 protoplast at 40 nM assessed as inhibition of local lesions on Chenopodium quinoa leaves by local lesion assay after 3 days postinfection. In kind it is functional. The note with it: U1, 72 h. The essentials: as §1
For series [4], the system named is Tobacco mosaic virus. Kind of series: Inhibition of TMV U1 multiplication in tobacco BY2 protoplast at 10 nM assessed as local lesion size on Chenopodium quinoa leaves by local lesion assay. The series is classed as functional.
In series [5] the test system is Tobacco mosaic virus. Description: Inhibition of TMV U1 multiplication in tobacco BY2 protoplast at 10 nM assessed as inhibition of local lesions on Chenopodium quinoa leaves by local lesion assay after 3 days postinfection. The series is classed as functional. The note with it: U1, 72 h. The essentials: as §1
Series [6] relates to Tobacco mosaic virus. Description: Inhibition of TMV U1 replication in tobacco BY2 protoplast by local lesion assay using Chenopodium quinoa leaves. The series is classed as functional, organism-based. The essentials:
as §1

The test system of series [7] is Tobacco mosaic virus. Kind of series: Inhibition of TMV U1 multiplication in tobacco BY2 protoplast at 40 nM assessed as local lesion size on Chenopodium quinoa leaves by local lesion assay. In kind it is functional.
For series [8], the system named is Tobacco mosaic virus. Description: Inhibition of TMV U1 multiplication in tobacco BY2 protoplast at 30 nM assessed as local lesion size on Chenopodium quinoa leaves by local lesion assay. In kind it is functional.
A short description of series [9]: Growth inhibition of hamster BHK21 cells at 100 nM after 48 hrs. The series is classed as cell-based, Mesocricetus auratus. The note with it: bhk-21, 48 h, 0.1 µM. The essentials: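 BHK-21 cells mock-infected and incubated with 100 nM compound for 48 h; cell morphology and growth examined by light microscopy.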
Series [10] deals with Tobacco mosaic virus. Kind of series: Inhibition of TMV U1 multiplication in tobacco BY2 protoplast at 30 nM assessed as inhibition of local lesions on Chenopodium quinoa leaves by local lesion assay after 3 days postinfection. The note with it: U1, 72 h. In kind it is functional. The method, boiled down: as §1
Series [11] concerns Tobacco mosaic virus. Kind of series: Inhibition of TMV U1 multiplication in tobacco BY2 protoplast at 20 nM assessed as inhibition of local lesions on Chenopodium quinoa leaves by local lesion assay after 3 days postinfection. The series is classed as functional. The note with it: U1, 72 h. The essentials: as §1
The subject of series [12] is Tobacco mosaic virus. Kind of series: Inhibition of TMV U1 multiplication in tobacco BY2 protoplast at 50 nM assessed as inhibition of local lesions on Chenopodium quinoa leaves by local lesion assay after 3 days postinfection. The series is classed as functional. The note with it: U1, 72 h. The method, boiled down: as §1
For series [13], the system named is Tobacco mosaic virus. Description: Inhibition of TMV U1 multiplication in tobacco BY2 protoplast at 20 nM assessed as local lesion size on Chenopodium quinoa leaves by local lesion assay. The series is classed as functional.
The subject of series [14] is Tobacco mosaic virus. Kind of series: Inhibition of TMV U1 multiplication in tobacco BY2 protoplast at 50 nM assessed as local lesion size on Chenopodium quinoa leaves by local lesion assay. In kind it is functional.
The subject of another series is Sindbis virus. Kind of series: Antiviral activity against Sindbis virus XJ160 in BHK21 cells assessed as reduction of virus-induced cytopathic effect after 24 hrs. In kind it is functional, organism-based. The note with it: BHK-21. The essentials: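 SINV XJ-160 (2 × 10⁵ pfu/ml, thrice plaque-purified) treated with compound for 15 min, adsorbed 1 h to BHK-21 cells at MOI 0.01 in quadruplicate; washed, fresh DMEM with 5% FBS added, cells kept at 37°C, 5% CO₂. Cytopathic morphology scored by light microscopy at 24 hpi.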
Background: Cytopathic effects are the visible damage that an infection or toxin causes in cultured cells.

For series [15], the system named is Tobacco mosaic virus. Description: Antiviral activity against GFP-fused TMV U1 infected Nicotiana tabacum cv K326 plant leaves assessed as inhibition of virus movement by GFP fluorescence assay. The series is classed as functional, organism-based.
The test system of series [16] is Tobacco mosaic virus. Description: Antiviral activity against TMV U1 infected Nicotiana tabacum cv K326 plant leaves assessed as inhibition of systemic virus infection. In kind it is functional, organism-based.

Calls of active or inactive are those of the source. The rule behind the calls is not given here.

What is called inhibition is the share of the control response that was lost under treatment. As usually defined, the IC50 is the midpoint of a concentration-inhibition curve. As to `CO[C@@H]1C[C@H](O[C@H]2CC[C@@]3(C)C(=CC[C@H]4C(=O)OC5CO[C@]6(C)OC=C(CC[C@@H]43)[C@H]56)C2)O[C@H](C)[C@H]1O` (stereo not given in full) [CYNATRATOSIDE A], the outcome with Tobacco mosaic virus [1] and in the series with Tobacco mosaic virus [2] was Active. Moreover, the inhibition at 0.04 µM in the series on Tobacco mosaic virus [3] was 93%. Further, the Activity with Tobacco mosaic virus [4] is reported as 2.3 mm; with Tobacco mosaic virus [7], 1.2 mm; in the series on Tobacco mosaic virus [8], 1.5 mm; in [9], “Non-toxic”; in the series on Tobacco mosaic virus [13], 1.8 mm; in the series on Tobacco mosaic virus [14], 0 mm. In the series on Sindbis virus, the Activity entry was “Dose-dependent effect”. Besides, in the series with Tobacco mosaic virus [5], the inhibition at 0.01 µM is 20%. For the same molecule, the IC50 in the series on Tobacco mosaic virus [6] was determined as 25 nM. For the same molecule, the inhibition at 0.03 µM in the series on Tobacco mosaic virus [10] worked out at 87%. In the series with Tobacco mosaic virus [11], the inhibition at 0.02 µM was found to be 37%. Also, the inhibition at 0.05 µM in the series on Tobacco mosaic virus [12] worked out at 100%.
Take `C[C@]12OC=C3CC[C@H]4[C@@H](CC=C5C[C@@H](O)CC[C@@]54C)C(=O)OC(CO1)[C@@H]32` (stereo not given in full) [GLAUCOGENIN C]: the result with Tobacco mosaic virus [1], in the series on Tobacco mosaic virus [15] and with Tobacco mosaic virus [2] was Active. Also, the inhibition at 0.04 µM with Tobacco mosaic virus [3] is 85%. Besides, the Activity in the series on Tobacco mosaic virus [4] is given as 2.1 mm; in the series on Tobacco mosaic virus [7] it was 1.3 mm; with Tobacco mosaic virus [8], 1.5 mm; in [9], “Non-toxic”; in the series with Tobacco mosaic virus [13] it was 1.9 mm; with Tobacco mosaic virus [14], 0 mm. For the same molecule, in the series on Sindbis virus, the Activity entry was “Dose-dependent effect”. Moreover, the inhibition at 0.01 µM in the series with Tobacco mosaic virus [5] is 17%. The molecule also displayed an IC50 in the series with Tobacco mosaic virus [6] of 17 nM. For the same molecule, in the series on Tobacco mosaic virus [10], the inhibition at 0.03 µM came to 79%. Further, the inhibition at 0.02 µM with Tobacco mosaic virus [11] came to 60%. Besides, in the series with Tobacco mosaic virus [12], the inhibition at 0.05 µM is 100%.
As for `CO[C@H]1C[C@H](O[C@H]2[C@@H](OC)C[C@H](O[C@@H]3[C@@H](C)O[C@H](O[C@H]4CC[C@@]5(C)C(=CC[C@H]6C(=O)OC7CO[C@]8(C)OC=C(CC[C@@H]65)[C@H]78)C4)C[C@H]3OC)O[C@@H]2C)O[C@@H](C)[C@@H]1O[C@@H]1O[C@H](CO)[C@@H](O[C@@H]2O[C@H](CO)[C@@H](O)[C@H](O)[C@H]2O)[C@H](O)[C@H]1O` (stereo not given in full) [PANICULATUMOSIDE D], the outcome in the series on Tobacco mosaic virus [1], in the series on Tobacco mosaic virus [15], with Tobacco mosaic virus [2] and with Tobacco mosaic virus [16] was Active. Besides, the inhibition at 0.04 µM with Tobacco mosaic virus [3] was determined as 88%. For the same molecule, the Activity in the series on Tobacco mosaic virus [4] is recorded as 1.7 mm; in the series on Tobacco mosaic virus [7], 1.2 mm; with Tobacco mosaic virus [8] it was 1.4 mm; in series [9], “Non-toxic”; in the series on Tobacco mosaic virus [13], 1.6 mm; in the series on Tobacco mosaic virus [14], 0 mm. For the same molecule, in the series with Sindbis virus, the Activity result was “Dose-dependent effect”. The inhibition at 0.01 µM in the series with Tobacco mosaic virus [5] was determined as 6%. Half-maximal inhibition with Tobacco mosaic virus [6] (IC50) required 25 nM. Further, in the series on Tobacco mosaic virus [10], the inhibition at 0.03 µM was found to be 79%. In addition, the inhibition at 0.02 µM in the series on Tobacco mosaic virus [11] stood at 31%. In the series with Tobacco mosaic virus [12], the inhibition at 0.05 µM is 100%.
For the molecule `CO[C@@H]1C[C@@H](O[C@H]2CC[C@@]3(C)C(=CC[C@H]4C(=O)OC5CO[C@]6(C)OC=C(CC[C@@H]43)[C@H]56)C2)O[C@H](C)[C@H]1O[C@H]1C[C@H](O)[C@H](O[C@H]2C[C@@H](OC)[C@@H](O[C@@H]3O[C@H](CO)[C@@H](O[C@@H]4O[C@H](CO)[C@@H](O)[C@H](O)[C@H]4O)[C@H](O)[C@H]3O)[C@H](C)O2)[C@@H](C)O1` (stereo not given in full) [PANICULATUMOSIDE E], the outcome in the series on Tobacco mosaic virus [1], with Tobacco mosaic virus [15], with Tobacco mosaic virus [2] and with Tobacco mosaic virus [16] was Active. For the same molecule, in the series on Tobacco mosaic virus [3], the inhibition at 0.04 µM came to 87%. Also, the Activity in the series on Tobacco mosaic virus [4] is listed as 1.6 mm; in the series with Tobacco mosaic virus [7], 1.1 mm; in the series on Tobacco mosaic virus [8] it was 1.2 mm; in [9] it was “Non-toxic”; in the series with Tobacco mosaic virus [13] it was 1.3 mm; in the series on Tobacco mosaic virus [14], 0 mm. In addition, in the series on Sindbis virus, the Activity result is “Dose-dependent effect”. Further, in the series with Tobacco mosaic virus [5], the inhibition at 0.01 µM was 16%. In the series with Tobacco mosaic virus [6], this molecule showed an IC50 of 25 nM. Besides, in the series with Tobacco mosaic virus [10], the inhibition at 0.03 µM is 73%. Moreover, the inhibition at 0.02 µM with Tobacco mosaic virus [11] worked out at 38%. For the same molecule, the inhibition at 0.05 µM in the series with Tobacco mosaic virus [12] came to 100%.
